Measurements: ChEMBL document CHEMBL1149381, “New arylthioindoles: potent inhibitors of tubulin polymerization. 2. Structure-activity relationships and molecular modeling studies” (J Med Chem, 2006)
The source made the active and inactive calls. The calls are words filed in the database; no cut-off is given here.

Columns and labels:
[1] = target: Tubulin; assay: Inhibition of tubulin polymerization; type: functional, Homo sapiens
Summary of the method: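 Tubulin 10 µM in 0.8 M monosodium glutamate (pH 6.6), preincubated 15 min at 30 °C with varying drug, chilled on ice, then GTP added to 0.4 mM. Turbidity followed at 350 nm for 20 min at 30 °C. Extent of assembly measured and IC50 derived.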

[2] = tested on: MCF7; assay: Inhibition of growth of MCF7 cells; type: functional, cell-based; settings: Homo sapiens
[3] = target: Tubulin (Homo sapiens) (UniProt P68371+Q9H4B7+P0DPH7+P68366+Q13509+Q71U36+P04350+Q3ZCM7+P07437+P68363+Q9BQE3+Q6PEY2+Q13885+Q9BVA1+Q9BUF5); assay: Displacement of [3H]colchicine from tubulin; type: protein-complex assay; settings: concentration not given here
Summary of the method: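 [3H]Colchicine 5.0 µM with 1.0 µM tubulin and 5.0 µM inhibitor, incubated 10 min at 37 °C. Result given as % inhibition of colchicine binding.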

[4] = tested on: SCLC; assay: Inhibition of growth of SCLC cells; type: functional, cell-based; settings: Homo sapiens
[5] = target: Heat shock protein HSP 90-alpha (Homo sapiens) (UniProt P07900); assay: Binding affinity to Hsp90-alpha by fluorescent polarization assay
Summary of the method: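 Fluorescence polarization competition with recombinant Hsp90α (30 nM) and GM-BODIPY (fluorescent geldanamycin, 5 nM) in 20 mM K-HEPES pH 7.3, 50 mM KCl, 5 mM MgCl2, 20 mM Na2MoO4, 0.01% NP40, 0.1 mg/mL bovine gamma globulin, 2 mM DTT. Shaken 24 h at 4 °C, mP read. EC50 = competitor concentration displacing 50% of probe.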

Row | SMILES | IC50 [1] [nM] | IC50 [2] [nM] | inhibition [3] [%] | Activity [5] | IC50 [4] [nM]
1 | CCOC(=O)c1[nH]c2cc(OC)c(OC)cc2c1S(=O)(=O)c1ccccc1 | > 40000 | > 2500 | – | – | –
2 | CCOC(=O)c1[nH]c2ccc(OC)cc2c1Sc1cccc(OC)c1 | 3100 | 280 | 39 | – | 584
3 | CCOC(=O)c1[nH]c2ccccc2c1Sc1cccc(OC)c1 | 2900 | 150 | 48 | – | 585
4 | CCCOC(=O)c1[nH]c2ccccc2c1Sc1ccccc1 | > 40000 | > 2500 | – | – | –
5 | CCC(C)OC(=O)c1[nH]c2ccccc2c1Sc1ccccc1 (centres undefined) | > 40000 | > 2500 | – | – | –
6 | CCOC(=O)c1[nH]c2ccc(OC)cc2c1Sc1ccccc1OC | 16000 | 350 | – | – | 2200
7 | COC(=O)c1[nH]c2ccc(Cl)cc2c1Sc1cc(OC)c(OC)c(OC)c1 | – | – | 57 | inactive | –
8 | CCOC(=O)c1[nH]c2ccc(OC)cc2c1Sc1ccc(OC)cc1 | > 40000 | > 2500 | – | – | > 10000
9 | CCOC(=O)c1[nH]c2ccc(Cl)cc2c1Sc1cc(OC)c(OC)c(OC)c1 | 2200 | 110 | 53 | – | 93
10 | CC(C)CCOC(=O)c1[nH]c2ccccc2c1Sc1ccccc1 | > 40000 | > 2500 | – | – | –
11 | COC(=O)c1[nH]c2ccc(OC)cc2c1S(=O)(=O)c1ccccc1 | > 40000 | > 2500 | – | – | –
12 | COC(=O)c1[nH]c2cc(OC)c(OC)cc2c1Sc1cc(OC)c(OC)c(OC)c1 | > 40000 | 1600 | – | – | –
13 | O=C(OCc1ccccc1)c1[nH]c2ccccc2c1Sc1ccccc1 | > 40000 | > 2500 | – | – | –
14 | COC(=O)c1[nH]c2ccc([N+](=O)[O-])cc2c1Sc1cc(OC)c(OC)c(OC)c1 | 4500 | 120 | 32 | – | –
15 | CCOC(=O)c1[nH]c2cc(OC)c(OC)cc2c1Sc1ccccc1 | 14000 | > 2500 | – | – | –
16 | CCOC(=O)c1[nH]c2ccccc2c1Sc1ccccc1OC | 12000 | > 2500 | – | – | –
17 | CCCCOC(=O)c1[nH]c2ccccc2c1Sc1ccccc1 | > 40000 | > 2500 | – | – | –
18 | COC(=O)c1[nH]c2ccc(Cl)cc2c1Sc1ccccc1OC | 4200 | 1300 | 34 | – | 7000
19 | COC(=O)c1[nH]c2ccc(Cl)cc2c1S(=O)(=O)c1ccc(OC)cc1 | > 40000 | > 2500 | – | – | –

Continued, in another order:

Row | IC50 [1] [nM] | IC50 [2] [nM] | inhibition [3] [%] | Activity [5] | SMILES | IC50 [4] [nM]
20 | > 40000 | > 2500 | – | – | COC(=O)c1[nH]c2ccc(Cl)cc2c1S(=O)(=O)c1ccccc1OC | –
21 | 18000 | > 2500 | – | – | CC(C)OC(=O)c1[nH]c2ccccc2c1Sc1ccccc1 | –
22 | 1800 | 330 | 53 | – | COC(=O)c1[nH]c2ccc(Cl)cc2c1Sc1cccc(OC)c1 | 3200
23 | > 40000 | > 2500 | – | – | CCOC(=O)c1[nH]c2ccccc2c1Sc1ccc(OC)cc1 | > 10000
24 | > 40000 | > 2500 | – | – | CC(C)(C)OC(=O)c1[nH]c2ccccc2c1Sc1ccccc1 | –
25 | > 40000 | > 2500 | – | – | COC(=O)c1[nH]c2cccc(OC)c2c1Sc1ccccc1 | –
26 | 2200 | 34 | 82 | – | COC(=O)c1[nH]c2ccc(Cl)cc2c1Sc1cc(OC)cc(OC)c1 | 18
27 | – | – | 51 | – | CCOC(=O)c1[nH]c2ccccc2c1Sc1cc(OC)c(OC)c(OC)c1 | –
28 | 31000 | > 2500 | – | – | COC(=O)c1[nH]c2ccc(Cl)cc2c1S(=O)(=O)c1cccc(OC)c1 | > 10000
29 | 2400 | 46 | 71 | – | CCOC(=O)c1[nH]c2ccc(OC)cc2c1Sc1cc(OC)c(OC)c(OC)c1 | –
30 | > 40000 | > 2500 | – | – | COC(=O)c1[nH]c2cc(OC)ccc2c1Sc1ccccc1 | –
31 | 22000 | 1000 | – | – | CCOC(=O)c1[nH]c2cc(OC)c(OC)cc2c1Sc1cc(OC)c(OC)c(OC)c1 | –
